# Data from ChEMBL document CHEMBL4689842, “EUbOPEN Chemogenomics Library wave 1” (2021).
# Test system: HEK-293T
# Test: Multiplex assay against HEK293T;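 for Population Tubulin-Different-Phenotype (%): share of the cells with healthy nuclei that show this phenotype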
# Type: toxicity, cell-based
# Details: human
# Method in brief: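 Imaging took place on a CQ1 microscope at 37°C and 5% CO2 once compound had been added to live cells stained at seeding with Hoechst33342, BioTracker Green Microtubule Cytoskeleton Dye, MitoTracker Red and Annexin V Alexa Fluor 680. CellPathfinder machine-learning gating classed cells as Hoechst high-intensity objects or normal cells, classed normal cells as having healthy, pyknosed or fragmented nuclei, and classed pyknosed cells as mitotic or apoptotic. Tubulin, mitochondrial-mass and membrane-permeability phenotypes are per cents of the healthy-nucleus cells.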
# [1] = 12 h, 1 µM, compound concentration 1 uM, replicate 1
# [2] = 12 h, 1 µM, compound concentration 1 uM, replicate 2
# [3] = 12 h, 10 µM, compound concentration 10 uM, replicate 1
# [4] = 12 h, 10 µM, compound concentration 10 uM, replicate 2
# [5] = 24 h, 1 µM, compound concentration 1 uM, replicate 1
# [6] = 24 h, 1 µM, compound concentration 1 uM, replicate 2
# [7] = 24 h, 10 µM, compound concentration 10 uM, replicate 1
# [8] = 24 h, 10 µM, compound concentration 10 uM, replicate 2
compound,measurement,setting,value
Cc1nc(-c2cn3c(n2)-c2ccc(-c4cnn(C(C)(C)C(N)=O)c4)cc2OCC3)n(C(C)C)n1 [TASELISIB],Population Apoptotic (%),[1],21%
same,Population Fragmented Nuclei (%),[1],14%
same,Population Healthy Nuclei (%),[1],44%
same,Population Hoechst High Intensity Objects (%),[1],22%
same,Population Membrane Permeable-Phenotype (%),[1],4%
same,Population Mitochondria Different-Phenotype (%),[1],12%
same,Population Mitotic Cells (%),[1],78%
same,Population Normal (%),[1],77%
same,Population Pyknosed Nuclei (%),[1],41%
same,Population Tubulin-Different-Phenotype (%),[1],9%
same,Total Cell Count,[1],548
same,Population Apoptotic (%),[2],17%
same,Population Fragmented Nuclei (%),[2],2%
same,Population Healthy Nuclei (%),[2],80%
same,Population Hoechst High Intensity Objects (%),[2],7%
same,Population Membrane Permeable-Phenotype (%),[2],0%
same,Population Mitochondria Different-Phenotype (%),[2],28%
same,Population Mitotic Cells (%),[2],82%
same,Population Normal (%),[2],92%
same,Population Pyknosed Nuclei (%),[2],16%
same,Population Tubulin-Different-Phenotype (%),[2],13%
same,Total Cell Count,[2],803
same,Population Apoptotic (%),[3],17%
same,Population Fragmented Nuclei (%),[3],17%
same,Population Healthy Nuclei (%),[3],49%
same,Population Hoechst High Intensity Objects (%),[3],12%
same,Population Membrane Permeable-Phenotype (%),[3],3%
same,Population Mitochondria Different-Phenotype (%),[3],8%
same,Population Mitotic Cells (%),[3],82%
same,Population Normal (%),[3],87%
same,Population Pyknosed Nuclei (%),[3],32%
same,Population Tubulin-Different-Phenotype (%),[3],6%
same,Total Cell Count,[3],507
same,Population Apoptotic (%),[4],11%
same,Population Fragmented Nuclei (%),[4],8%
same,Population Healthy Nuclei (%),[4],86%
same,Population Hoechst High Intensity Objects (%),[4],3%
same,Population Membrane Permeable-Phenotype (%),[4],1%
same,Population Mitochondria Different-Phenotype (%),[4],11%
same,Population Mitotic Cells (%),[4],88%
same,Population Normal (%),[4],96%
same,Population Pyknosed Nuclei (%),[4],4%
same,Population Tubulin-Different-Phenotype (%),[4],10%
same,Total Cell Count,[4],1692
same,Population Apoptotic (%),[5],24%
same,Population Fragmented Nuclei (%),[5],16%
same,Population Healthy Nuclei (%),[5],53%
same,Population Hoechst High Intensity Objects (%),[5],17%
same,Population Membrane Permeable-Phenotype (%),[5],3%
same,Population Mitochondria Different-Phenotype (%),[5],15%
same,Population Mitotic Cells (%),[5],75%
same,Population Normal (%),[5],82%
same,Population Pyknosed Nuclei (%),[5],30%
same,Population Tubulin-Different-Phenotype (%),[5],18%
same,Total Cell Count,[5],507
same,Population Apoptotic (%),[6],20%
same,Population Fragmented Nuclei (%),[6],4%
same,Population Healthy Nuclei (%),[6],84%
same,Population Hoechst High Intensity Objects (%),[6],10%
same,Population Membrane Permeable-Phenotype (%),[6],1%
same,Population Mitochondria Different-Phenotype (%),[6],20%
same,Population Mitotic Cells (%),[6],79%
same,Population Normal (%),[6],89%
same,Population Pyknosed Nuclei (%),[6],11%
same,Population Tubulin-Different-Phenotype (%),[6],39%
same,Total Cell Count,[6],810
same,Population Apoptotic (%),[7],27%
same,Population Fragmented Nuclei (%),[7],13%
same,Population Healthy Nuclei (%),[7],66%
same,Population Hoechst High Intensity Objects (%),[7],8%
same,Population Membrane Permeable-Phenotype (%),[7],12%
same,Population Mitochondria Different-Phenotype (%),[7],5%
same,Population Mitotic Cells (%),[7],72%
same,Population Normal (%),[7],91%
same,Population Pyknosed Nuclei (%),[7],19%
same,Population Tubulin-Different-Phenotype (%),[7],11%
same,Total Cell Count,[7],535
same,Population Apoptotic (%),[8],3%
same,Population Fragmented Nuclei (%),[8],24%
same,Population Healthy Nuclei (%),[8],73%
same,Population Hoechst High Intensity Objects (%),[8],4%
same,Population Membrane Permeable-Phenotype (%),[8],7%
same,Population Mitochondria Different-Phenotype (%),[8],2%
same,Population Mitotic Cells (%),[8],96%
same,Population Normal (%),[8],95%
same,Population Pyknosed Nuclei (%),[8],1%
same,Population Tubulin-Different-Phenotype (%),[8],12%
same,Total Cell Count,[8],2851
